From ChEMBL document CHEMBL1140689, “Benzyl amide-ketoacid inhibitors of HIV-integrase” (Bioorg Med Chem Lett, 2007)

tested on: Human immunodeficiency virus 1; experiment: Antiviral activity against luciferase containing HIV1 NL4-3 virus in MT2 cells; format: functional, organism-based; settings: Human immunodeficiency virus 1, NL4-3, MT2

EC50 [nM]	Compound
1200	CC1(C)OC(=O)/C(=C/C(=O)NCc2ccc(F)cc2)O1
5900	O=C(/C=C(\O)C(=O)O)NCc1ccc(F)cc1
600	CN(Cc1ccc(F)cc1)C(=O)/C=C(\O)C(=O)O

molecular target: not listed separately; experiment: Inhibition of HIV1 recombinant integrase; parameters: species or system Human immunodeficiency virus 1; settings: not given
Outline: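 Strand-transfer scintillation proximity readout. 5 pmol biotin-labeled substrate DNA bound to 100 μg streptavidin SPA beads. Recombinant integrase (0.26 ng) loaded onto the beads for 90 min at 37 °C, and unbound enzyme washed off. Inhibitors then added with 0.1 fmol 33P-labeled target DNA. Reaction stopped with EDTA (10 mM final). Integration measured as scintillation CPM.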

IC50 [nM]	Compound
1300	Cc1ccccc1CNC(=O)/C=C(\O)C(=O)O
2100	O=C(/C=C(\O)C(=O)O)NCc1ccc([N+](=O)[O-])cc1
300	O=C(/C=C(\O)C(=O)O)NCc1ccccc1
1200	O=C(/C=C(\O)C(=O)O)NCc1cccc(F)c1
200	O=C(/C=C(\O)C(=O)O)NCc1ccc(F)cc1
600	O=C(/C=C(\O)C(=O)O)NCc1cccc(Cl)c1
180000	CC(C)(C)c1ccc(CNC(=O)/C=C(\O)C(=O)O)cc1
300	COc1ccc(CNC(=O)/C=C(\O)C(=O)O)cc1Cl
200	Cc1ccc(CNC(=O)/C=C(\O)C(=O)O)cc1F
1400	Cc1ccc(CNC(=O)/C=C(\O)C(=O)O)cc1
2400	COc1cccc(CNC(=O)/C=C(\O)C(=O)O)c1
4200	COc1ccc(CNC(=O)/C=C(\O)C(=O)O)cc1
700	O=C(/C=C(\O)C(=O)O)NCc1ccc(Cl)nc1
1100	O=C(/C=C(\O)C(=O)O)NCc1ccc(Cl)cc1
9000	O=C(/C=C(\O)C(=O)O)NCc1ccc(C(F)(F)F)cc1
300	Cc1cccc(CNC(=O)/C=C(\O)C(=O)O)c1

The remaining lines, values behind:

Compound	IC50 [nM]
O=C(/C=C(\O)C(=O)O)NCc1cc(F)cc(F)c1	1700
O=C(/C=C(\O)C(=O)O)NCc1cccc(Cl)c1Cl	200
CN(Cc1ccc(F)cc1)C(=O)/C=C(\O)C(=O)O	110
COc1ccc(CNC(=O)/C=C(\O)C(=O)O)c(OC)c1	7500
COc1ccccc1CNC(=O)/C=C(\O)C(=O)O	500
C[C@@H](NC(=O)/C=C(\O)C(=O)O)c1ccccc1	> 300000
C[C@H](NC(=O)/C=C(\O)C(=O)O)c1ccccc1	24000
O=C(/C=C(\O)C(=O)O)NCc1ccccc1F	1800
CC(NC(=O)/C=C(\O)C(=O)O)c1ccc(F)cc1 (centres undefined)	3000
O=C(/C=C(\O)C(=O)O)NCc1ccccc1Cl	1700
